Test results: ChEMBL document CHEMBL3352044, “Synthesis and structure-activity relationship studies of N-benzyl-2-phenylpyrimidin-4-amine derivatives as potent USP1/UAF1 deubiquitinase inhibitors with anticancer activity against nonsmall cell lung cancer” (J Med Chem, 2014)

How the values were obtained:
[1] = target: Ubiquitin carboxyl-terminal hydrolase 1/WD repeat-containing protein 48 (Homo sapiens, UniProt O94782); experiment: Inhibition of human USP1/UAF1 using ubiquitin-rhodamine110 substrate by fluorescence assay
Sequence of Ubiquitin carboxyl-terminal hydrolase 1/WD repeat-containing protein 48 (O94782 whole entry): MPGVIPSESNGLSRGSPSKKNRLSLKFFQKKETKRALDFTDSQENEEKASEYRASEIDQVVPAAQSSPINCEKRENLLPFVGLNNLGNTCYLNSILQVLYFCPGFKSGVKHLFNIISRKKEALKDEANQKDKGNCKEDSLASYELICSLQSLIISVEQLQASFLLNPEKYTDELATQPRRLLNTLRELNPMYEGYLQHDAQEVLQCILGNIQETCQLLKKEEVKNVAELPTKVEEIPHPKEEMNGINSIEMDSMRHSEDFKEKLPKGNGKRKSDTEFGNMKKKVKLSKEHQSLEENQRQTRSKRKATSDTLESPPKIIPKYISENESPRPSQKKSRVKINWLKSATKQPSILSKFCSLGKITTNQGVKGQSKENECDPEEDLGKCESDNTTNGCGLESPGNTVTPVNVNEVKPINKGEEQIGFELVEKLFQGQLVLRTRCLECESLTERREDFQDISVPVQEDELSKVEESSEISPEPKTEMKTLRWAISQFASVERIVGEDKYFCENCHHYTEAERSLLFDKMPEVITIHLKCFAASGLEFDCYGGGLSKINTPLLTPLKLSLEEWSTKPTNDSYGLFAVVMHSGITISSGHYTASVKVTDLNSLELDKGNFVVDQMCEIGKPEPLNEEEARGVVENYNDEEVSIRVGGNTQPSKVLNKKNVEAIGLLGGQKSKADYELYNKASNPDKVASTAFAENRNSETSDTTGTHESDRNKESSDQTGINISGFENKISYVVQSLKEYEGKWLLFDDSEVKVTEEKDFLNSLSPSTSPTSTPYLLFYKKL
Sequence of Ubiquitin carboxyl-terminal hydrolase 1/WD repeat-containing protein 48 (Q8TAF3 whole entry, further chain): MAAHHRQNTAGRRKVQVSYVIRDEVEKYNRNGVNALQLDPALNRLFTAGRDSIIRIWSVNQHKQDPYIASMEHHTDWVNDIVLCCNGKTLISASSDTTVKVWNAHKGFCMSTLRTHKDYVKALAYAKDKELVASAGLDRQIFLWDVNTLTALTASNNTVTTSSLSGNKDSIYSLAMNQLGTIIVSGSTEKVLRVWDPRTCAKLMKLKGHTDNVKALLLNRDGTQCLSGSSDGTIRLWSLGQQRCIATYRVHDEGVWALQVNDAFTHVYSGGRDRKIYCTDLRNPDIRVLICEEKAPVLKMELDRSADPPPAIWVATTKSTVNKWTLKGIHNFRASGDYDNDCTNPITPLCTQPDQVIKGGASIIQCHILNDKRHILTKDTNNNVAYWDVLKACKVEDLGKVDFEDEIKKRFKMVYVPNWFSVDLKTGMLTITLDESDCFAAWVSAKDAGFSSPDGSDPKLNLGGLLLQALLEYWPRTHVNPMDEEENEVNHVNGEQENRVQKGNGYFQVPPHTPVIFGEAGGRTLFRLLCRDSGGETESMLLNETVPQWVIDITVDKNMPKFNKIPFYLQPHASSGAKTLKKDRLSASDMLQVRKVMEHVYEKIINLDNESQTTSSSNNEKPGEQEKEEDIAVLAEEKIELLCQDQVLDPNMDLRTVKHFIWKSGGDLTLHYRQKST

[2] = test system: Liver microsome; experiment: Half life in rat liver microsomes in presence of NADPH; assay type: ADME
Method in brief: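 Rat liver microsomes with NADPH; half-life in minutes.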

Structure (SMILES) | IC50 [1] [nM] | t1/2 [2] [min]
Fc1ccc(CNc2nc(-c3ccccc3C(F)(F)F)nc3ccccc23)cc1 | 3400 | –
Cc1cnc(-c2ccccc2CO)nc1NCc1ccc(-c2cccnc2)cc1 | 10500 | –
[2H]C([2H])([2H])C([2H])(c1ccccc1-c1ncc(C)c(NC(C)(C)c2ccc(-n3ccnn3)cc2)n1)C([2H])([2H])[2H] | 760 | 10
Cc1cnc(-c2ccccc2C(C)O)nc1NCc1ccc(-c2cccnc2)cc1 (stereo not given) | 2000 | –
FC(F)(F)c1ccccc1-c1nc(NCc2ccc3c(c2)OCO3)c2ccccc2n1 | 8400 | –
FC(F)(F)c1ccccc1-c1nc(NCC#Cc2cccnc2)c2ccccc2n1 | 8900 | –
Cc1cnc(-c2ccccc2C2CCC2)nc1NCc1ccc(-n2ccnn2)cc1 | 180 | 5.1
FC(F)(F)c1ccccc1-c1nc(NCc2ccccc2)c2ccccc2n1 | 3100 | –
CC(C)c1ccccc1-c1nc(NCc2ccc(-c3cccnc3)cc2)c2cccn2n1 | 260 | –
CC(C)c1ccccc1-c1ncc(N(C)C)c(NCc2ccc(-c3cccnc3)cc2)n1 | 190 | –
[2H]C([2H])([2H])C([2H])(c1ccccc1-c1ncc(C)c(NCc2ccc(-n3ccnn3)cc2)n1)C([2H])([2H])[2H] | – | 9.5
CC(C)c1ccccc1-c1nc(NCc2ccc(-c3cccnc3)cc2)c2nc[nH]c2n1 | 120 | –
Cc1nc(-c2ccccc2C(C)C)nc(NCc2ccc(-c3cccnc3)cc2)c1C | 120 | –
Cc1cnc(-c2ccccc2C(F)F)nc1NCc1ccc(-n2ccnn2)cc1 | 820 | 21
FC(F)(F)c1ccccc1-c1nc(NCc2ccc(-c3ccc(Cl)cc3)cc2)c2ccccc2n1 | 3600 | –
Cc1cccc(C(CO)Nc2nc(-c3ccccc3C(C)C)ncc2C)c1 (stereo not given) | 21000 | –
FC(F)(F)c1ccccc1-c1nc(NCc2ccc(N3CCOCC3)cc2)c2ccccc2n1 | 10400 | –
COc1ccccc1-c1nc(NCc2ccc(-c3cccnc3)cc2)c2ccccc2n1 | 940 | –
FC(F)(F)c1ccccc1-c1nc(NCc2ccc(-c3cccnc3)cc2)c2ccccc2n1 | 1100 | –
FC(F)(F)c1ccc(CNc2nc(-c3ccccc3C(F)(F)F)nc3ccccc23)cc1 | 8900 | –

Structure (SMILES) | IC50 [1] [nM] | t1/2 [2] [min]
FC(F)(F)c1ccccc1-c1nc(NCc2ccc(Cl)c(Cl)c2)c2ccccc2n1 | 10400 | –
COc1ccc(CNc2nc(-c3ccccc3C(F)(F)F)nc3ccccc23)cc1 | 6200 | –
CC(C)c1ccccc1-c1nc2c(c(NCc3ccc(-c4cccnc4)cc3)n1)CNC2 | 2900 | –
FC(F)(F)c1ccccc1-c1nc(NCc2ccc(-c3cccc(Cl)c3)cc2)c2ccccc2n1 | 2700 | –
Cc1ccc(N2CCC(CNc3nc(-c4ccccc4C(C)C)ncc3C)CC2)cn1 | 90 | –
CCc1ccccc1-c1nc(NCc2ccc(-c3cccnc3)cc2)c2ccccc2n1 | 780 | –
FC(F)(F)c1ccccc1-c1nc(NCc2ccc(-c3cncnc3)cc2)c2ccccc2n1 | 3000 | –
Cc1cnc(-c2ccccc2C(C)C)nc1NCC1CCN(c2cnccn2)CC1 | 140 | –
Cc1cnc(-c2ccccc2C2CC2)nc1NCc1ccc(-c2cccnc2)cc1 | 180 | 6.2
FC(F)(F)c1cc(-c2ccc(CNc3nc(-c4ccccc4C(F)(F)F)nc4ccccc34)cc2)ccn1 | 4900 | –
Cc1cnc(-c2ccccc2C(C)C)nc1NCc1ccc(-c2nnn[nH]2)cc1 | 5900 | –
Cc1cnc(-c2ccccc2C(C)C)nc1NCC1CCN(c2cccnc2)C1 (stereo not given) | 800 | –
Clc1ccccc1-c1nc(NCc2ccc(-c3cccnc3)cc2)c2ccccc2n1 | 2100 | –
CC(C)c1ccccc1-c1nc(NCc2ccc(-c3cccnc3)cc2)c2ccccc2n1 | 180 | –
N#Cc1ccc(CNc2nc(-c3ccccc3C(F)(F)F)nc3ccccc23)cc1 | 5700 | –
Cc1cnc(-c2ccccc2C(C)C)nc1NCC1CN(c2cccnc2)C1 | 21700 | –
CC(C)c1ccccc1-c1nc(NCc2ccc(-c3cccnc3)cc2)c2ccsc2n1 | 280 | –
Cc1cnc(-c2ccccc2C(C)C)nc1NCc1ccc(-c2ccnc(C(F)(F)F)c2)cc1 | 320 | –
Cc1cnc(-c2ccccc2C(C)C)nc1NCc1cccs1 | 270 | –

Second part, the compound after the results:

IC50 [1] [nM] | t1/2 [2] [min] | Structure (SMILES)
860 | – | CC(C)c1ccccc1-c1nc2c(c(NCc3ccc(-c4cccnc4)cc3)n1)CCNC2
1300 | – | Cc1cnc(-c2ccccc2C(C)C)nc1NCc1cccnc1
310 | – | CC(C)c1ccccc1-c1ncc(N)c(NCc2ccc(-c3cccnc3)cc2)n1
1100 | – | Cc1ccccc1-c1nc(NCc2ccc(-c3cccnc3)cc2)c2ccccc2n1
130 | – | Cc1cccc(CNc2nc(-c3ccccc3C(C)C)ncc2C)c1
70 | 5.8 | Cc1cnc(-c2ccccc2C(C)C)nc1NCc1ccc(-c2cccnc2)cc1
9800 | – | FC(F)(F)c1ccccc1-c1nc(NCc2ccc(C3CCCCC3)cc2)c2ccccc2n1
1900 | – | FC(F)(F)c1ccccc1-c1nc(NCc2ccc(-c3ccncc3)cc2)c2ccccc2n1
13600 | – | Cc1cnc(-c2ccccc2C(C)C)nc1NCC1CCN(C2COC2)CC1
3700 | – | FC(F)(F)c1ccccc1-c1nc(NCc2ccc(-c3ccccc3)cc2)c2ccccc2n1
4800 | – | FC(F)(F)c1ccccc1-c1nc(NCc2ccc(Cl)cc2)c2ccccc2n1
– | 12 | [2H]C([2H])(Nc1nc(-c2ccccc2C(C)C)ncc1C)c1ccc(-n2ccnn2)cc1
110 | – | CC(C)c1ccccc1-c1ncc(F)c(NCc2ccc(-c3cccnc3)cc2)n1
1400 | – | FC(F)c1ccccc1-c1nc(NCc2ccc(-c3cccnc3)cc2)c2ccccc2n1
1600 | – | Brc1ccccc1-c1nc(NCc2ccc(-c3cccnc3)cc2)c2ccccc2n1
110 | – | CSc1cnc(-c2ccccc2C(C)C)nc1NCc1ccc(-c2cccnc2)cc1
160 | – | CC(C)c1ccccc1-c1nc2c(c(NCc3ccc(-c4cccnc4)cc3)n1)CCC2
5100 | – | Cc1ccc(CNc2nc(-c3ccccc3C(F)(F)F)nc3ccccc23)s1
6500 | – | Fc1ccccc1-c1nc(NCc2ccc(-c3cccnc3)cc2)c2ccccc2n1
50 | – | Cc1ccc(-c2ccc(CNc3nc(-c4ccccc4C(C)C)ncc3C)cc2)cn1
210 | – | Cc1cc(NCc2ccc(-c3cccnc3)cc2)nc(-c2ccccc2C(C)C)n1
80 | – | Cc1cnc(-c2ccccc2C(C)C)nc1NCc1ccc(-c2ccc(F)nc2)cc1
8700 | – | CC(=O)c1ccccc1-c1ncc(C)c(NCc2ccc(-c3cccnc3)cc2)n1
– | 13 | [2H]C([2H])(Nc1nc(-c2ccccc2C([2H])(C([2H])([2H])[2H])C([2H])([2H])[2H])ncc1C)c1ccc(-n2ccnn2)cc1
– | 7.9 | [2H]C([2H])([2H])C(c1ccccc1-c1ncc(C)c(NCc2ccc(-n3ccnn3)cc2)n1)C([2H])([2H])[2H]
590 | 22 | Cc1cnc(-c2ccccc2C(C)C)nc1NC(C)(C)c1ccc(-n2ccnn2)cc1
7800 | – | O=[N+]([O-])c1ccccc1-c1nc(NCc2ccc(-c3cccnc3)cc2)c2ccccc2n1
150 | – | CC(C)c1ccccc1-c1nccc(NCc2ccc(-c3cccnc3)cc2)n1
110 | – | CC(C)c1ccccc1-c1nc(NCc2ccc(-c3cccnc3)cc2)c2sccc2n1
2200 | – | FC(F)(F)c1ccccc1-c1nc(NCc2ccc(-c3ccc(Cl)c(Cl)c3)cc2)c2ccccc2n1
